In ChEMBL document CHEMBL1208782, “Synthesis and pharmacological validation of a novel series of non-steroidal FXR agonists” (Bioorg Med Chem Lett, 2010):
Active and inactive are the calls of the source. The calls are words filed in the database; no cut-off is given here.

Key:
[1] = Plasma concentration in db/db mouse at 5 mg/kg, po after 10 mins; type: ADME, organism-based; set-up: dose 5 mg/kg, route oral; settings: read-out: Drug uptake
Method in brief: (§1)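 Single dose to mice, 5 mg/kg po or 1 mg/kg iv. Plasma was sampled at 5, 10, 30, 90 and 240 min. Only parent compound was measured, in ng/mL.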

[2] = Drug level in db/db mouse bile measured metabolites as taurine amide at 1 mg/kg, iv after 240 mins; type: ADME, organism-based; set-up: dose 1 mg/kg, route intravenous; settings: in vivo, 4 h
Method in brief: (§2)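 Mice got a single dose, 5 mg/kg po or 1 mg/kg iv. Liver and bile were sampled 240 min after dosing. Parent carboxylic acid, its acyl-glucuronide and its taurine amide were quantified separately, in ng/mL. Glucuronide identity was confirmed by glucuronidase digestion of bile or bile extracts, which regenerated the parent.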

[3] = test system: Mus musculus; test: Reduction in total plasma cholesterol level in db/db mouse at 1-25 mg/kg bid after 12 days; type: functional, organism-based
Method in brief: (§3)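 C57BL/KSK-mLep^db/mLep^db mice were dosed orally at 1, 5 and 25 mg/kg b.i.d. for 12 days. Total plasma triglycerides and total plasma cholesterol were measured, with cholesterol reported as mg/dl. Significance was given at p<0.05, <0.01 and <0.001 levels.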

[4] = target: Estrogen receptor beta (Homo sapiens, UniProt Q92731); test: Agonist activity at ERbeta-LBD expressed in HEK293 cells assessed as Gal4-DBD interaction by cellular mammalian one hybrid assay; type: functional, cell-based
[5] = Plasma concentration in db/db mouse at 5 mg/kg, po after 5 mins; type: ADME, organism-based; set-up: dose 5 mg/kg, route oral; settings: read-out: Drug uptake; method in brief: as §1
[6] = test system: Mus musculus; test: Volume of distribution in db/db mouse at 5 mg/kg, po; type: ADME, organism-based; set-up: dose 5 mg/kg, route oral; settings: in vivo
Method in brief: (§4)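 Derived from the single-dose mouse plasma time courses of parent compound, 5-240 min. Dosing was 5 mg/kg po or 1 mg/kg iv. Volume of distribution is in mL/kg, clearance in mL/h/kg, and oral bioavailability in %.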

[7] = target: Peroxisome proliferator-activated receptor alpha (Homo sapiens, UniProt Q07869); test: Agonist activity at PPARalpha-LBD expressed in HEK293 cells assessed as Gal4-DBD interaction by cellular mammalian one hybrid assay; type: functional, cell-based
[8] = test system: Mus musculus; test: Reduction in total plasma triglyceride level in db/db mouse at 1-25 mg/kg bid after 12 days; type: functional, organism-based; method in brief: as §3
[9] = Oral bioavailability in db/db mouse at 5 mg/kg, po; type: ADME, organism-based; settings: in vivo; method in brief: as §4
[10] = test system: Liver; test: Drug level in db/db mouse liver measured metabolites as carboxylic acid at 5 mg/kg, po after 240 mins; type: ADME, organism-based; set-up: dose 5 mg/kg, route oral; settings: in vivo, 4 h; method in brief: as §2
[11] = Drug level in db/db mouse bile measured metabolites as glucuronide at 5 mg/kg, po after 240 mins; type: ADME, organism-based; set-up: dose 5 mg/kg, route oral; settings: in vivo, 4 h
[12] = Plasma concentration in db/db mouse at 1 mg/kg, iv after 240 mins; type: ADME, organism-based; set-up: dose 1 mg/kg, route intravenous; settings: read-out: Drug uptake; method in brief: as §1
[13] = Plasma concentration in db/db mouse at 5 mg/kg, po after 30 mins; type: ADME, organism-based; set-up: dose 5 mg/kg, route oral; settings: read-out: Drug uptake; method in brief: as §1
[14] = Plasma concentration in db/db mouse at 1 mg/kg, iv after 5 mins; type: ADME, organism-based; set-up: dose 1 mg/kg, route intravenous; settings: read-out: Drug uptake; method in brief: as §1
[15] = Clearance in db/db mouse at 1 mg/kg, iv; type: ADME, organism-based; set-up: dose 1 mg/kg, route intravenous; settings: in vivo
Method in brief: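 Mice received a single dose of 5 mg/kg po or 1 mg/kg iv. Plasma was sampled at 5, 10, 30, 90 and 240 min and the parent compound alone was measured (ng/mL). Clearance (mL/h/kg), Vd (mL/kg) and oral bioavailability were derived from these plasma profiles.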

[16] = Plasma concentration in db/db mouse at 1 mg/kg, iv after 10 mins; type: ADME, organism-based; set-up: dose 1 mg/kg, route intravenous; settings: read-out: Drug uptake; method in brief: as §1
[17] = Drug level in db/db mouse bile measured metabolites as carboxylic acid at 5 mg/kg, po after 240 mins; type: ADME, organism-based; set-up: dose 5 mg/kg, route oral; settings: in vivo, 4 h
[18] = target: Estrogen receptor (Homo sapiens, UniProt P03372); test: Agonist activity at ERalpha-LBD expressed in HEK293 cells assessed as Gal4-DBD interaction by cellular mammalian one hybrid assay; type: functional, cell-based
[19] = Plasma concentration in db/db mouse at 25 mg/kg bid after 24 hrs by LC/MS-MS analysis; type: ADME, organism-based; set-up: dose 25 mg/kg; settings: read-out: Drug uptake
Method in brief: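 db/db mice were dosed twice daily for 12 days. Plasma and liver concentrations were determined 4 h and 24 h after the last administration.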

[20] = test system: Mus musculus; test: Volume of distribution in db/db mouse at 1 mg/kg, iv; type: ADME, organism-based; set-up: dose 1 mg/kg, route intravenous; settings: in vivo; method in brief: as §4
[21] = test system: Liver; test: Drug level in db/db mouse liver measured metabolites as glucuronide at 1 mg/kg, iv after 240 mins; type: ADME, organism-based; set-up: dose 1 mg/kg, route intravenous; settings: in vivo, 4 h; method in brief: as §2
[22] = Drug level in db/db mouse bile measured metabolites as taurine amide at 5 mg/kg, po after 240 mins; type: ADME, organism-based; set-up: dose 5 mg/kg, route oral; settings: in vivo, 4 h; method in brief: as §2
[23] = Plasma concentration in db/db mouse at 1 mg/kg, iv after 90 mins; type: ADME, organism-based; set-up: dose 1 mg/kg, route intravenous; settings: read-out: Drug uptake; method in brief: as §1
[24] = test system: Liver; test: Drug level in db/db mouse liver measured metabolites as glucuronide at 5 mg/kg, po after 240 mins; type: ADME, organism-based; set-up: dose 5 mg/kg, route oral; settings: in vivo, 4 h; method in brief: as §2
[25] = Plasma concentration in db/db mouse at 5 mg/kg, po after 240 mins; type: ADME, organism-based; set-up: dose 5 mg/kg, route oral; settings: read-out: Drug uptake; method in brief: as §1
[26] = Plasma concentration in db/db mouse at 5 mg/kg, po after 90 mins; type: ADME, organism-based; set-up: dose 5 mg/kg, route oral; settings: read-out: Drug uptake; method in brief: as §1
[27] = test system: Mus musculus; test: Reduction in total plasma cholesterol level in db/db mouse at 1 mg/kg bid after 12 days; type: functional; method in brief: as §3
[28] = test system: Liver; test: Drug level in db/db mouse liver measured metabolites as carboxylic acid at 1 mg/kg, iv after 240 mins; type: ADME, organism-based; set-up: dose 1 mg/kg, route intravenous; settings: in vivo, 4 h; method in brief: as §2
[29] = Plasma concentration in db/db mouse at 1 mg/kg, iv after 30 mins; type: ADME, organism-based; set-up: dose 1 mg/kg, route intravenous; settings: read-out: Drug uptake; method in brief: as §1
[30] = Drug level in db/db mouse bile measured metabolites as carboxylic acid at 1 mg/kg, iv after 240 mins; type: ADME, organism-based; set-up: dose 1 mg/kg, route intravenous; settings: in vivo, 4 h
[31] = target: Peroxisome proliferator-activated receptor gamma (Homo sapiens, UniProt P37231); test: Agonist activity at PPARgamma-LBD expressed in HEK293 cells assessed as Gal4-DBD interaction by cellular mammalian one hybrid assay; type: functional, cell-based
[32] = test system: Liver; test: Drug level in db/db mouse liver measured metabolites as taurine amide at 5 mg/kg, po after 240 mins; type: ADME, organism-based; set-up: dose 5 mg/kg, route oral; settings: in vivo, 4 h; method in brief: as §2
[33] = test system: Liver; test: Drug level in db/db mouse liver measured metabolites as taurine amide at 1 mg/kg, iv after 240 mins; type: ADME, organism-based; set-up: dose 1 mg/kg, route intravenous; settings: in vivo, 4 h; method in brief: as §2

Chain of Peroxisome proliferator-activated receptor gamma (P37231 whole entry, the tested form may be a part): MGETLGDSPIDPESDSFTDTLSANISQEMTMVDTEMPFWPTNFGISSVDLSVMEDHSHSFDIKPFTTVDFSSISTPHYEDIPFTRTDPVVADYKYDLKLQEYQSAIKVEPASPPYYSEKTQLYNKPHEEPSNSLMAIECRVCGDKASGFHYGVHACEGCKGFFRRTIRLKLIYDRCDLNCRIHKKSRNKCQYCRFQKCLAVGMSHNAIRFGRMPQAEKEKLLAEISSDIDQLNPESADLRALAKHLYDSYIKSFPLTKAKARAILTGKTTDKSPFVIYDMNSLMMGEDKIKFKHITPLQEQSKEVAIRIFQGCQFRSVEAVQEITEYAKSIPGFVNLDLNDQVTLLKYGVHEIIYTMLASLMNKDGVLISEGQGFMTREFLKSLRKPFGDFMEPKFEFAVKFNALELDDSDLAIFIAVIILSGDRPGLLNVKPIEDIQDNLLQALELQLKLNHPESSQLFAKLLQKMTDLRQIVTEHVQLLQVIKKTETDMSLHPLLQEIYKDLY
Chain of Estrogen receptor beta (Q92731 whole entry, the tested form may be a part): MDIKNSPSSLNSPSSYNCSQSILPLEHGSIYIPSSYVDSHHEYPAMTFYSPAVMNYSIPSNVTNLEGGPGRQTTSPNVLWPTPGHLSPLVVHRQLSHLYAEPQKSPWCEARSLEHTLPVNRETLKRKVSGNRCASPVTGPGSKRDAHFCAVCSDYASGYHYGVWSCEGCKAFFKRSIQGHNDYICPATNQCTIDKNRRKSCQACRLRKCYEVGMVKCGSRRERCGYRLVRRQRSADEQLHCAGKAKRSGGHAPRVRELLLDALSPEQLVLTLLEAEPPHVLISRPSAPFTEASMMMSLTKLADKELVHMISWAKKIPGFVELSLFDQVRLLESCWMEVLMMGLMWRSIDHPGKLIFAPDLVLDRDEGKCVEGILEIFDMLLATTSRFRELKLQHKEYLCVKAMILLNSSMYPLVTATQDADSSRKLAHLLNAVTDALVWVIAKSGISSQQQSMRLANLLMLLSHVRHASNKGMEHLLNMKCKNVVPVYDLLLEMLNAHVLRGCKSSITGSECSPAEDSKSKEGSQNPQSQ
Chain of Estrogen receptor (P03372 whole entry, the tested form may be a part): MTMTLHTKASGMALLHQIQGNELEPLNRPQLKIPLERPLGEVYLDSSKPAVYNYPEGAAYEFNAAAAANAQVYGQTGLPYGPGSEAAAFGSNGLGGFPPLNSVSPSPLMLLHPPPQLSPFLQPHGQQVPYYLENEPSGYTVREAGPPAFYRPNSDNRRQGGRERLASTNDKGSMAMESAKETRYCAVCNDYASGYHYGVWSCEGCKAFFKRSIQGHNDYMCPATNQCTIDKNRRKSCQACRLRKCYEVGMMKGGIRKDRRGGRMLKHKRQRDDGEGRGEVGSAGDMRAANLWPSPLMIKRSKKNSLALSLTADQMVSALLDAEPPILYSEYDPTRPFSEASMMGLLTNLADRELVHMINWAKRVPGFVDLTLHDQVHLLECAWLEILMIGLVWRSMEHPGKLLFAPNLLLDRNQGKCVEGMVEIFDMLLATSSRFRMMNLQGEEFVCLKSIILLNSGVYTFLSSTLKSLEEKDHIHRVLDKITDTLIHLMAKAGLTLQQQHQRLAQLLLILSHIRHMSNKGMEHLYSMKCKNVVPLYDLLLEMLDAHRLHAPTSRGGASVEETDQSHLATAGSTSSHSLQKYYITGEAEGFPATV
Chain of Peroxisome proliferator-activated receptor alpha (Q07869 whole entry, the tested form may be a part): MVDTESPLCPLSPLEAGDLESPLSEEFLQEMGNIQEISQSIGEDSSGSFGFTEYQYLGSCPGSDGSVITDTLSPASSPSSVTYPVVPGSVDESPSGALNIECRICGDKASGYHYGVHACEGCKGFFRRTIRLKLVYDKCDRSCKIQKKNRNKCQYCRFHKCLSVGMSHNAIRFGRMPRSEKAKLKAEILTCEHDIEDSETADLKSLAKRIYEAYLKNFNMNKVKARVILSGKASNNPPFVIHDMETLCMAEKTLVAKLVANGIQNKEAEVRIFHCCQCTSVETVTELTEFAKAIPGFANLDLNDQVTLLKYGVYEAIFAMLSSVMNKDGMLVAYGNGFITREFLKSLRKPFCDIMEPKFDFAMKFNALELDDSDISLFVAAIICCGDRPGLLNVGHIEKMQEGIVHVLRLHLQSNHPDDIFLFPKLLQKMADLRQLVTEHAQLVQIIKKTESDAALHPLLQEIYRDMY

SMILES: CN(Cc1ccc(C(=O)O)cc1)c1ccc(OCc2c(-c3c(Cl)cccc3Cl)noc2C2CC2)nc1C(F)(F)F
- concentration at 10 min [1]: 283 ng/mL
- Drug uptake [2]: 10013 ng/mL
- Activity [3]: Active
- EC50 [4]: > 10 µM
- concentration at 5 min [5]: 427 ng/mL
- Vd [6]: 5.2 L/kg
- EC50 [7]: > 10 µM
- Activity [8]: Active
- bioavailability [9]: 16.1%
- Drug uptake [10]: 257 ng/mL
- Drug uptake [11]: 2807 ng/mL
- concentration at 4 h [12]: 94 ng/mL
- concentration at 0.5 h [13]: 531 ng/mL
- concentration at 5 min [14]: 745 ng/mL
- clearance [15]: 11.9 mL/min/kg
- concentration at 10 min [16]: 437 ng/mL
- Drug uptake [17]: 1446 ng/mL
- EC50 [18]: > 10 µM
- concentration at 24 h [19]: 11 nM
- Vd [20]: 1.24 L/kg
- Drug uptake [21]: 17 ng/mL
- Drug uptake [22]: 47638 ng/mL
- concentration at 1.5 h [23]: 398 ng/mL
- Drug uptake [24]: 172 ng/mL
- concentration at 4 h [25]: 52 ng/mL
- concentration at 1.5 h [26]: 370 ng/mL
- Activity [27]: 97.2 mg/dL
- Drug uptake [28]: 23 ng/mL
- concentration at 0.5 h [29]: 325 ng/mL
- Drug uptake [30]: 173 ng/mL
- EC50 [31]: > 10 µM

SMILES: CC(C)c1onc(-c2c(Cl)cccc2Cl)c1COc1ccc(N(C)Cc2ccc(C(=O)O)cc2)c(C(F)(F)F)n1
- concentration at 10 min [1]: 92 ng/mL
- Drug uptake [2]: 11927 ng/mL
- Activity [3]: Active
- EC50 [4]: > 10 µM
- concentration at 5 min [5]: 57 ng/mL
- Vd [6]: 5.26 L/kg
- EC50 [7]: > 10 µM
- Activity [8]: Active
- bioavailability [9]: 16.2%
- Drug uptake [10]: 1512 ng/mL
- Drug uptake [11]: 18928 ng/mL
- concentration at 0.5 h [13]: 420 ng/mL
- concentration at 5 min [14]: 1620 ng/mL
- clearance [15]: 16.8 mL/min/kg
- concentration at 10 min [16]: 1600 ng/mL
- Drug uptake [17]: 1697 ng/mL
- EC50 [18]: > 10 µM
- concentration at 24 h [19]: 3 nM
- Vd [20]: 0.931 L/kg
- Drug uptake [22]: 22443 ng/mL
- concentration at 1.5 h [23]: 122 ng/mL
- Drug uptake [32]: 372 ng/mL
- Drug uptake [24]: 2872 ng/mL
- concentration at 4 h [25]: 14 ng/mL
- concentration at 1.5 h [26]: 267 ng/mL
- Drug uptake [33]: 134 ng/mL
- Drug uptake [28]: 262 ng/mL
- concentration at 0.5 h [29]: 361 ng/mL
- Drug uptake [30]: 472 ng/mL
- EC50 [31]: > 10 µM
